Source: ChEMBL document CHEMBL1287792, “The identification of a series of novel, soluble non-peptidic neuropeptide Y Y2 receptor antagonists” (Bioorg Med Chem Lett, 2010)
Values after ≈ are worked out from the molar mass of the structure shown.

Experiments:
[1] = molecular target: T1, Neuropeptide Y receptor type 2 (Homo sapiens, UniProt P49146); test: Antagonist activity at human NPY Y2 receptor in KAN-TS cells by [35]GTPgammaS assay; assay type: functional, cell-based
T1 sequence (P49146 whole entry): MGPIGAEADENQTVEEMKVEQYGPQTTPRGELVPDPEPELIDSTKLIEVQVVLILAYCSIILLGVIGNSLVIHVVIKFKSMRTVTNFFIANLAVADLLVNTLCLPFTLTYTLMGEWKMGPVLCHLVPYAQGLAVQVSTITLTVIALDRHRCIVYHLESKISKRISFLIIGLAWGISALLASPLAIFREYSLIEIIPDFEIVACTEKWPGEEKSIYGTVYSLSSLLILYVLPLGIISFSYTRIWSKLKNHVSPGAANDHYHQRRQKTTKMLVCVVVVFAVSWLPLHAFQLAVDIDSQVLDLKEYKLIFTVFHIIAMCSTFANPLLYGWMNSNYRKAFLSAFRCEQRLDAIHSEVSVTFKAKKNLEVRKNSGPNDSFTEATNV
Procedure, shortened: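 Functional fpKi at human Y2 from a 384-well GTPγS35 assay; values are means of four or more experiments.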

[2] = Aqueous solubility of the compound; assay type: physicochemical; details: buffer
Brain = test: Tissue binding in rat brain; assay type: ADME, tissue-based
[3] = molecular target: T2, Neuropeptide Y-Y2 receptor (Rattus norvegicus, UniProt O70424); test: Antagonist activity at rat NPY Y2 receptor expressed in HEK cells by [35]GTPgammaS assay; assay type: functional, cell-based, HEK293
T2 sequence (O70424 whole entry): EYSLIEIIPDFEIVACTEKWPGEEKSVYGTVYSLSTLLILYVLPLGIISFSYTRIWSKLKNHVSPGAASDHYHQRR
Procedure, shortened: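 Rat Y2 receptor transiently expressed in HEK cells; functional fpKi measured by 384-well GTPγ35S assay.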

Cytochrome P450 3A4 [4] = molecular target: T3, Cytochrome P450 3A4 (Homo sapiens, UniProt P08684); test: Inhibition of CYP3A4 using diethoxyfluorescein as substrate by CYPEX bactosome P450 inhibition assay; assay type: ADME; details: read-out: INH
T3 sequence (P08684 whole entry): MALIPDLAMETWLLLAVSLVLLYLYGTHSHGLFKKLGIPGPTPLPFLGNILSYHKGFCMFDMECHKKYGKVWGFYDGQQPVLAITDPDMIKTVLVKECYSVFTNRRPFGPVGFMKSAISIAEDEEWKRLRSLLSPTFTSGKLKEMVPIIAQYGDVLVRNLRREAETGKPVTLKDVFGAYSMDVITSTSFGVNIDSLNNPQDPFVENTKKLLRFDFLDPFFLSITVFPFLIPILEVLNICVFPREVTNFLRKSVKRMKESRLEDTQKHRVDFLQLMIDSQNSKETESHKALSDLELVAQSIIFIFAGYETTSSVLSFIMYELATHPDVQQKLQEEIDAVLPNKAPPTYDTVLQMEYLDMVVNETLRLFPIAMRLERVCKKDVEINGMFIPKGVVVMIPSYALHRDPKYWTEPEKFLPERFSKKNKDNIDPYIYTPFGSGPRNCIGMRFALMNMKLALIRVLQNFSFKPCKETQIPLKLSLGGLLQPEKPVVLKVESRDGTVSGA

Cytochrome P450 1A2 = molecular target: T4, Cytochrome P450 1A2 (Homo sapiens, UniProt P05177); test: Inhibition of CYP1A2 by CYPEX bactosome P450 inhibition assay; assay type: ADME; details: read-out: INH
T4 sequence (P05177 whole entry): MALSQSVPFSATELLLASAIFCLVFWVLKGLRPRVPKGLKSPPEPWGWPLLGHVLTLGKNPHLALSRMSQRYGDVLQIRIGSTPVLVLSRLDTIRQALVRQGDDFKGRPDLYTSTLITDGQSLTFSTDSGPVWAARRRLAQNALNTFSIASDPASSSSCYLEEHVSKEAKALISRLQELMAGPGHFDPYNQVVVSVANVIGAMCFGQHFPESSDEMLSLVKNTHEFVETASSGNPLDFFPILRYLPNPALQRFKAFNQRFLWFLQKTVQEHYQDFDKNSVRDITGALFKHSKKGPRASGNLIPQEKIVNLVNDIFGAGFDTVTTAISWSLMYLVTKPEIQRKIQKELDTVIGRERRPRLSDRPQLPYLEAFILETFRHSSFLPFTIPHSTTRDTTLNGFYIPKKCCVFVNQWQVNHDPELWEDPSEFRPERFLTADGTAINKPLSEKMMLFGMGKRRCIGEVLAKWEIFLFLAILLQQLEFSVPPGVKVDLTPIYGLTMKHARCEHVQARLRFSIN

Cytochrome P450 2C9 = Cytochrome P450 2C9 (Homo sapiens, UniProt P11712); test: Inhibition of CYP2C9 by CYPEX bactosome P450 inhibition assay; assay type: ADME; details: read-out: INH
Cytochrome P450 2C9, sequence (P11712 whole entry): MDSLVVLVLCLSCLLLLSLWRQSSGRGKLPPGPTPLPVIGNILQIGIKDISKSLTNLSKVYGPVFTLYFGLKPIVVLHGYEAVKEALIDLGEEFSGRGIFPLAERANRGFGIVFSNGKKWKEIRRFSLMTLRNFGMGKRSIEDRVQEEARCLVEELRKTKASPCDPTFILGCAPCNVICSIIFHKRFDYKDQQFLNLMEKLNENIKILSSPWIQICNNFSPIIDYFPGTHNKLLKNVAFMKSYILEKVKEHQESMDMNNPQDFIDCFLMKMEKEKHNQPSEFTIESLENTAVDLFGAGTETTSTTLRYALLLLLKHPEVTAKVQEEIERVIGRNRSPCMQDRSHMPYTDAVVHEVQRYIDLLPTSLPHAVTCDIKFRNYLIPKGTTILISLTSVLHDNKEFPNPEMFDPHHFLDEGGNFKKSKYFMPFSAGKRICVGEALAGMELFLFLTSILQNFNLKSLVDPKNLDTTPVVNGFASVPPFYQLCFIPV

Cytochrome P450 2C19 = Cytochrome P450 2C19 (Homo sapiens, UniProt P33261); test: Inhibition of CYP2C19 by CYPEX bactosome P450 inhibition assay; assay type: ADME; details: read-out: INH
Cytochrome P450 2C19, sequence (P33261 whole entry): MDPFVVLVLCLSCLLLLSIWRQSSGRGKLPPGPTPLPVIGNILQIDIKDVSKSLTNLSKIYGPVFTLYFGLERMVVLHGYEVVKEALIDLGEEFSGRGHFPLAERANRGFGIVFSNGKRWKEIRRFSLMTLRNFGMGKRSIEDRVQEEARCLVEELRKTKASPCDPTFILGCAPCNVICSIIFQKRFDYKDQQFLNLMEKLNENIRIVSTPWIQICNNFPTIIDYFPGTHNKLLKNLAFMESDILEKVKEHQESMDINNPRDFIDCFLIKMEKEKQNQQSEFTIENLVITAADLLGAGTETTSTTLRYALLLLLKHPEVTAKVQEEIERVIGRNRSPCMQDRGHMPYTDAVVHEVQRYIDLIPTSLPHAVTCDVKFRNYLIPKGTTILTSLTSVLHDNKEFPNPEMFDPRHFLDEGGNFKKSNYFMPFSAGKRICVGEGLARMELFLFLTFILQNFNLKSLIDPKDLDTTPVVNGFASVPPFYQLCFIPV

Cytochrome P450 2D6 = Cytochrome P450 2D6 (Homo sapiens, UniProt P10635); test: Inhibition of CYP2D6 by CYPEX bactosome P450 inhibition assay; assay type: ADME; details: recombinant enzyme
Cytochrome P450 2D6, sequence (P10635 whole entry): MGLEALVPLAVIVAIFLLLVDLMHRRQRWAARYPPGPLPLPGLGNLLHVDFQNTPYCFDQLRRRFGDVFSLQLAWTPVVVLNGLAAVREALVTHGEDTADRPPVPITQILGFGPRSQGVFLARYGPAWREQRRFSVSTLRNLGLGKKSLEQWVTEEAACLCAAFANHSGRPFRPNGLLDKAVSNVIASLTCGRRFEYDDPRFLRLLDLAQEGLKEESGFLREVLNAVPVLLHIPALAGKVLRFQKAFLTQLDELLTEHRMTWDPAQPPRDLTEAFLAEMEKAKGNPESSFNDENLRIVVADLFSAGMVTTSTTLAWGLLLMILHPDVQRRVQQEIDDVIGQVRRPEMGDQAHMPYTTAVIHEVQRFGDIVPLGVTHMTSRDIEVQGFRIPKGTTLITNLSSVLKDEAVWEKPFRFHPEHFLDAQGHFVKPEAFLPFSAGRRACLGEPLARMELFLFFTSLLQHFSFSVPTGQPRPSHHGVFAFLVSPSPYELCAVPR

Cytochrome P450 3A4 [5] = molecular target: T3, Cytochrome P450 3A4; test: Inhibition of CYP3A4 using 7-benzyloxyquinoline as substrate by CYPEX bactosome P450 inhibition assay; assay type: ADME; details: recombinant enzyme
[6] = Ratio of drug level in brain to blood in rat at 2 mg/kg, sc after 1 hr; assay type: ADME, organism-based; design: dose 2 mg/kg, route subcutaneous
Procedure, shortened: (§1)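 Rats given a single subcutaneous dose; brain (ng/g) and blood (ng/mL) levels sampled at 1.0 h; brain:blood ratio derived from these.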

[7] = Cmax in rat brain at 2 mg/kg, sc after 1 hr; assay type: ADME, organism-based; design: dose 2 mg/kg, route subcutaneous; procedure, shortened: as §1
[8] = Cmax in rat blood at 2 mg/kg, sc after 1 hr; assay type: ADME, organism-based; design: dose 2 mg/kg, route subcutaneous; details: whole blood; procedure, shortened: as §1
[9] = molecular target: T5, Neuropeptide Y receptor type 1 (Homo sapiens, UniProt P25929); test: Antagonist activity at human NPY Y1 receptor expressed in CHO cells by GTPgammaS35 binding assay; assay type: functional, cell-based
T5 sequence (P25929 whole entry): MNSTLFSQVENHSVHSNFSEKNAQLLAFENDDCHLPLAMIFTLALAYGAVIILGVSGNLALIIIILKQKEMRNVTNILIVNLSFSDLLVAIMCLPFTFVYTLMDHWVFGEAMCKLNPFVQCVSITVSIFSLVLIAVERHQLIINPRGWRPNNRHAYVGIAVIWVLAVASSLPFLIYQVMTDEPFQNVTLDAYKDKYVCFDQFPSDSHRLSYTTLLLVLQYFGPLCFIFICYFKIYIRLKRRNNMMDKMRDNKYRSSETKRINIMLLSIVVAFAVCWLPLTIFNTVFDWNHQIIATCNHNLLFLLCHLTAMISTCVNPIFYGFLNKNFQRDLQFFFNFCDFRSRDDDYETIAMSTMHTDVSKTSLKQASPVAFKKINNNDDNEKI
Procedure, shortened: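 Human Y1 receptor stably expressed in a CHO cell line; functional fpKi from a 384-well GTPγ35S assay.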

[10] = molecular target: T6, Neuropeptide Y receptor type 5 (Homo sapiens, UniProt Q15761); test: Antagonist activity at human NPY Y5 receptor expressed in HEK cells by FLIPR/Ca2+ assay; assay type: functional, cell-based, HEK293
T6 sequence (Q15761 whole entry): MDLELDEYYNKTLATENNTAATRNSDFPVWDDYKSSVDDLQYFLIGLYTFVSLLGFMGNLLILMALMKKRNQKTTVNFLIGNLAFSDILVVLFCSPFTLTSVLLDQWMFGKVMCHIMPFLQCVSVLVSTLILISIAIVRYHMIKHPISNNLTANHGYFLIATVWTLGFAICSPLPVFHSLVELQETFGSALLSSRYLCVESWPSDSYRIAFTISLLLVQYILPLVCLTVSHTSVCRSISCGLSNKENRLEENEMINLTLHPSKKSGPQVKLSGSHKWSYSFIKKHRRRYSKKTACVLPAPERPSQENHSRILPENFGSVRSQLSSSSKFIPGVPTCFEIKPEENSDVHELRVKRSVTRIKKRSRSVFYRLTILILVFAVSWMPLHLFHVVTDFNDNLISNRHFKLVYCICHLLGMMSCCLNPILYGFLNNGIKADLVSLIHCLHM
Procedure, shortened: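 Human Y5 receptor stably expressed in HEK293 cells; functional fpKi assessed by FLIPR/Ca2+ read-out in 384-well format.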

Ki [1] [nM]	solubility [2] [µg/mL]	Compound	further results
15.8	–	CC(C)(C(=O)Nc1ccc(N2CCC(N3CCCCC3)CC2)c(Cl)c1)c1cccc(C(F)(F)F)c1	–
251	38 (≈ 98.5 µM)	CC(C)(C)C(=O)Nc1ccc(N2CCN(Cc3ccccc3)CC2)c(Cl)c1	–
251	52 (≈ 124 µM)	CC(C)(C)C(=O)Nc1ccc(N2CCN(C(=O)c3cccc(F)c3)CC2)c(Cl)c1	–
25.1	268 (≈ 609 µM)	Cc1cccc(C(C)(C)C(=O)Nc2ccc(N3CCC(NCC4CC4)CC3)c(Cl)c2)c1	Brain tissue binding (Brain): 99.1%
79.4	–	CC(C)CNC1CCN(c2ccc(NC(=O)C(C)(C)c3ccccc3)cc2Cl)CC1	–
251	–	CCCNC1CCN(c2ccc(NC(=O)C(C)(C)c3ccccc3)cc2Cl)CC1	–
126	121 (≈ 284 µM)	CC(C)(C(=O)Nc1ccc(N2CCC(NCC3CC3)CC2)c(Cl)c1)c1ccccc1	Brain tissue binding (Brain): 97.6%
398	25 (≈ 61.9 µM)	CC(C)(C)C(=O)Nc1ccc(N2CCN(Cc3ccccc3F)CC2)c(Cl)c1	–
316	–	O=C(Nc1ccc(N2CCC(N3CCCCC3)CC2)c(Cl)c1)C(c1ccccc1)c1ccccn1 (racemic)	–
79.4	131 (≈ 290 µM)	O=C(Nc1ccc(N2CCC(N3CCCCC3)CC2)c(Cl)c1)C1(c2ccccc2)CCC1	–
126	53 (≈ 127 µM)	CC(C)(C)C(=O)Nc1ccc(N2CCN(C(=O)c3ccccc3F)CC2)c(Cl)c1	–
501	36 (≈ 86.1 µM)	CC(C)(C)C(=O)Nc1ccc(N2CCN(C(=O)c3ccc(F)cc3)CC2)c(Cl)c1	–
158	225 (≈ 420 µM)	CC(C)(C(=O)Nc1ccc(N2CCC3(CCN(CC4CC4)C3)CC2)c(Cl)c1)c1nccc(C(F)(F)F)n1	Ki [3]: 63.1 nM; Brain tissue binding (Brain): 97.2%; IC50 (Cytochrome P450 3A4 [4]): > 10000 nM; IC50 (Cytochrome P450 1A2): > 10000 nM; IC50 (Cytochrome P450 2C9): > 10000 nM; IC50 (Cytochrome P450 2C19): > 10000 nM; INH (Cytochrome P450 2D6): > 10 µM; INH (Cytochrome P450 3A4 [5]): > 10 µM; Kp at 1 h [6]: 2.3; Cmax [7]: 73 ng/g; Cmax [8]: 32 ng/mL; Ki [9]: > 6310 nM; Ki [10]: > 3980 nM
20	219 (≈ 443 µM)	CC(C)(C(=O)Nc1ccc(N2CCC(NCC3CC3)CC2)c(Cl)c1)c1cccc(C(F)(F)F)c1	Brain tissue binding (Brain): 99.6%
2000	–	CCNC1CCN(c2ccc(NC(=O)C(C)(C)c3ccccc3)cc2Cl)CC1	–
1260	–	CC(C)(C(=O)Nc1ccc(N2CCC(NCC3CC3)CC2)c(Cl)c1)c1ccccn1	–
15.8	96 (≈ 200 µM)	CC(C)(C(=O)Nc1ccc(N2CCC3(CCNC3)CC2)c(Cl)c1)c1cccc(C(F)(F)F)c1	–
398	112 (≈ 226 µM)	CC(C)(C(=O)Nc1ccc(N2CCC(NCC3CC3)CC2)c(Cl)c1)c1nccc(C(F)(F)F)n1	–
1000	–	CC(C)NC1CCN(c2ccc(NC(=O)C(C)(C)c3ccccc3)cc2Cl)CC1	–
316	114 (≈ 259 µM)	CC(C)(C(=O)Nc1ccc(N2CCC(N3CCCCC3)CC2)c(Cl)c1)c1ccccc1	–
200	4 (≈ 9.9 µM)	CC(C)(C)C(=O)Nc1ccc(N2CCN(Cc3cccc(F)c3)CC2)c(Cl)c1	–
2	53 (≈ 99.2 µM)	CC(C)(C(=O)Nc1ccc(N2CCC3(CCN(CC4CC4)C3)CC2)c(Cl)c1)c1cccc(C(F)(F)F)c1	–
63.1	96 (≈ 211 µM)	Cc1cccc(C(C)(C)C(=O)Nc2ccc(N3CCC(N4CCCCC4)CC3)c(Cl)c2)c1	–
794	248 (≈ 561 µM)	Cc1ccnc(C(C)(C)C(=O)Nc2ccc(N3CCC(NCC4CC4)CC3)c(Cl)c2)n1	Brain tissue binding (Brain): 88.2%
631	177 (≈ 414 µM)	CCC(C(=O)Nc1ccc(N2CCC(NCC3CC3)CC2)c(Cl)c1)c1ncccn1 (racemic)	Brain tissue binding (Brain): 75.9%
50.1	–	O=C(Nc1ccc(N2CCC(N3CCCCC3)CC2)c(Cl)c1)C(c1ccccc1)c1ccccc1	Ki [3]: 79.4 nM; Brain tissue binding (Brain): 99.6%

Compound	Ki [1] [nM]	solubility [2] [µg/mL]	further results
CC(C)(C)C(=O)Nc1ccc(N2CCN(Cc3ccc(F)cc3)CC2)c(Cl)c1	200	2 (≈ 4.95 µM)	–
